Experimental data as given in ChEMBL document CHEMBL5329172, “Chloroacetamide fragment library screening identifies new scaffolds for covalent inhibition of the TEAD·YAP1 interaction” (RSC Med Chem, 2023).
Activity calls are given as the source filed them. No cut-off for these calls is given here.

Assays:
[1] = target: TEAD2-YAP1 (Homo sapiens, UniProt Q15562); assay: (§1) Inhibition of TEAD2 (217 to 447 residues) (unknown origin) expressed in Escherichia coli BL21 (DE3) cells/FAM-labelled YAP1 (60 to 99 residues)(unknown origin) protein-protein interaction preincubated for 24 hrs at 4 degree C with compound followed by fluorescent labelled YAP1 addition by fluorescence polarization assay
TEAD2-YAP1, sequence (P46937 whole entry, the tested form may be a part): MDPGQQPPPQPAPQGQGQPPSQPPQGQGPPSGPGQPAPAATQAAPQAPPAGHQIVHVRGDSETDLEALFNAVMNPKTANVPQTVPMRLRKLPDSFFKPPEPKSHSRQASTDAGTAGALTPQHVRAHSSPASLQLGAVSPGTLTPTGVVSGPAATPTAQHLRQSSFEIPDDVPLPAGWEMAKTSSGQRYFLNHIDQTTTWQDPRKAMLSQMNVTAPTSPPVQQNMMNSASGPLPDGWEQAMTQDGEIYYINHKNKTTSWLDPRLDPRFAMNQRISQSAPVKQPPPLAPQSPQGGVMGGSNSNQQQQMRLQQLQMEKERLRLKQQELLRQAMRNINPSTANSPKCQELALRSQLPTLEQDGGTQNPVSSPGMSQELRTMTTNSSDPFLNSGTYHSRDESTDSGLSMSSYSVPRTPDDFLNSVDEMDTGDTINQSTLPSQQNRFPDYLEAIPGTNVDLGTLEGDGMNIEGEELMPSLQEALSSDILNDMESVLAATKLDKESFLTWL
TEAD2-YAP1, sequence (Q15562 whole entry, the tested form may be a part): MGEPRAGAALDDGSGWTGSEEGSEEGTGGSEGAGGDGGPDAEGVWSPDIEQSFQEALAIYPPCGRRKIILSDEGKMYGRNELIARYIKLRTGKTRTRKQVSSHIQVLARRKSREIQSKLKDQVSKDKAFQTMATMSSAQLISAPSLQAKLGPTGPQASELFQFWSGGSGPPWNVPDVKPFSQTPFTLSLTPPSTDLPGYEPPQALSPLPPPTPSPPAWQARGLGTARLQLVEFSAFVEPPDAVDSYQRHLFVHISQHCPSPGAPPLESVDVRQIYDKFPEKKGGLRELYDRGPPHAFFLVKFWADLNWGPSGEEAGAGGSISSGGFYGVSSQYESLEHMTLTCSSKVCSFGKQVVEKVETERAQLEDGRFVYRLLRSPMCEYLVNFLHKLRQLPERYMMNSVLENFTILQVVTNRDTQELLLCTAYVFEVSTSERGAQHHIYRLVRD
How it was run: (§2)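 FP: 64 nM TEAD4, TEAD4C367S, TEAD2 or TEAD3, or 250 nM TEAD1, was preincubated with compound for 24 h at 4 °C in PBS with 0.01% Triton X-100. FAM-YAP1 60–99 peptide (disulfide-crosslinked) was then added at 16 nM final. Polarization was read at ex 485/em 535 nm. Percent inhibition was taken relative to no-compound and no-protein controls. The single-point primary screen used 50 μM.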

[2] = target: T1, YAP1-TEAD4 (Homo sapiens, UniProt Q15561); assay: as §1, with “GST-tagged TEAD4” for “TEAD2”, “434” for “447”, “TEAD4” for “compound”; how it was run: as §2
T1 sequence (P46937 whole entry, the tested form may be a part): as the sequence (P46937 whole entry, the tested form may be a part) above
T1 sequence (Q15561 whole entry, the tested form may be a part): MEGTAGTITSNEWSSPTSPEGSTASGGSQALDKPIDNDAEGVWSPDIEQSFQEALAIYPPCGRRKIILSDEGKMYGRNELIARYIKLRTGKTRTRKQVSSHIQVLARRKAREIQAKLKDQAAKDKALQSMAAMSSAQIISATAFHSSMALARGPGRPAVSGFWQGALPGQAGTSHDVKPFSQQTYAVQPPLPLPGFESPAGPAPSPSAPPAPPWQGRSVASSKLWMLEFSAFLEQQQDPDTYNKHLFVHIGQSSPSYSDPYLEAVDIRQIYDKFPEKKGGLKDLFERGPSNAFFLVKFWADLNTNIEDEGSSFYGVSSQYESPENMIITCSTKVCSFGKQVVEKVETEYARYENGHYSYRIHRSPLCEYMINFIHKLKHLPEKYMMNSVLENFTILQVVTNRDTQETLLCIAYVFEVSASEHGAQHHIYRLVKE

[3] = target: T2, YAP1-TEAD4 (Homo sapiens) (UniProt P46937+Q15561); assay: (§3) Covalent inhibition of GST-tagged TEAD4 (217 to 434 residues) (unknown origin) expressed in Escherichia coli BL21 (DE3) cells/FAM-labelled YAP1 (60 to 99 residues)(unknown origin) protein-protein interaction assessed as protein-compound adduct formation by second order rate constant, kinact/ki ratio at 100 uM incubated for 0.5 to 6 hrs at 4 degree C followed by mass spectrometry analysis; conditions: time 0.5-6 hrs
How it was run: (§4)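 Kinetics by MS: 2.5 μM TEAD4 was incubated at 4 °C with 3.1–100 μM compound. Aliquots were quenched with 0.1 M formic acid at set times from 0.5 h upward and analysed by whole-protein MS. Adduct relative to unreacted protein was fit to 100×(1−e^(−kobs·t)) to give kobs. kobs versus concentration was fit hyperbolically for kinact and KI, or linearly for kinact/KI where no plateau was reached.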

[4] = target: T2, YAP1-TEAD4 (Homo sapiens); assay: as §1, with “GST-tagged TEAD4” for “TEAD2”, “434” for “447”, “interaction assessed as maximum inhibition at 50 uM” for “interaction”, “TEAD4” for “compound”; how it was run: as §2
[5] = target: T3, Transcriptional coactivator YAP1/Transcriptional enhancer factor TEF-1 (Homo sapiens) (UniProt P46937+P28347); assay: as §3, with “TEAD1 (209” for “GST-tagged TEAD4 (217”, “426” for “434”, “formation” for “formation by second order rate constant, kinact/ki ratio”, “24” for “0.5 to 6”
T3 sequence (P28347 whole entry, looked up): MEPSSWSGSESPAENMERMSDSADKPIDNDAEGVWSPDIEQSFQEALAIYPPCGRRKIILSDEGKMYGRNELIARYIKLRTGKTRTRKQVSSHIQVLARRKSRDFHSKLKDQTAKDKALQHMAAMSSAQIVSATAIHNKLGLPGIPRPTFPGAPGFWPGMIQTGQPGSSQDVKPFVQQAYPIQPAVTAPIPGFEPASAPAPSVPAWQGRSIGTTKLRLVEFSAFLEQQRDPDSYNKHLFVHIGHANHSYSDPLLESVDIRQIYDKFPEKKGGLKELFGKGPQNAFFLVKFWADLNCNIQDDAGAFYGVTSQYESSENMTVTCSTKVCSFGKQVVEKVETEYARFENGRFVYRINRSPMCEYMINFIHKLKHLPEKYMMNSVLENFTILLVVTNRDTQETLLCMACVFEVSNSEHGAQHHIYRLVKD
T3 sequence (P46937 whole entry, looked up): as the sequence (P46937 whole entry, the tested form may be a part) above
How it was run: (§5)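 Intact-protein MS: 2.5 μM protein (TEAD4 217–434 with GST cleaved, TEAD4C367S, TEAD1 209–426, TEAD2 217–447 or TEAD3 210–427) incubated with 100 μM compound in PBS for 24 h at 4 °C. Samples were centrifuged to remove precipitate, desalted on a C3 reverse-phase column with a water/acetonitrile 0.1% formic acid gradient, and masses were read by Q-TOF. Adduct peaks were reported as percent.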

[6] = target: Transcriptional coactivator YAP1/Transcriptional enhancer factor TEF-1 (Homo sapiens, UniProt P28347); assay: as §1, with “TEAD1 (209” for “TEAD2 (217”, “426” for “447”; how it was run: as §2
Transcriptional coactivator YAP1/Transcriptional enhancer factor TEF-1, sequence (P46937 whole entry): as the sequence (P46937 whole entry, the tested form may be a part) above
Transcriptional coactivator YAP1/Transcriptional enhancer factor TEF-1, sequence (P28347 whole entry): as the sequence (P28347 whole entry, looked up) above

[7] = target: TEAD3-YAP1 (Homo sapiens) (UniProt P46937+Q99594); assay: as §1, with “TEAD3 (210” for “TEAD2 (217”, “427” for “447”; how it was run: as §2
TEAD3-YAP1 (Homo sapiens), sequence (P46937 whole entry, looked up, the tested form may be a part): as the sequence (P46937 whole entry, the tested form may be a part) above
TEAD3-YAP1 (Homo sapiens), sequence (Q99594 whole entry, looked up, the tested form may be a part): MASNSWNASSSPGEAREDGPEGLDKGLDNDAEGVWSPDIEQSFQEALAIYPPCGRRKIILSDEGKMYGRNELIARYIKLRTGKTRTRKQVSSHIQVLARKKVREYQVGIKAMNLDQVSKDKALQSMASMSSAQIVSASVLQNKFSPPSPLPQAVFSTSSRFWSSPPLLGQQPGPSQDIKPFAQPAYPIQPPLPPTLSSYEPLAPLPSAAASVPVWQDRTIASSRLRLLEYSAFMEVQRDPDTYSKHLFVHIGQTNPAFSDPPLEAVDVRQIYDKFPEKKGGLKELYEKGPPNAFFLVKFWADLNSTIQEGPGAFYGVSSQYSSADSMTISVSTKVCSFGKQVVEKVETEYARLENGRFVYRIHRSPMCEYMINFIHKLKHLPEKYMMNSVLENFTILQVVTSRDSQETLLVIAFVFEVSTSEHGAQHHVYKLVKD

[8] = species: Homo sapiens; assay: Covalent inhibition of GST-tagged TEAD4 C367S mutant (unknown origin) expressed in Escherichia coli BL21 (DE3)/FAM-labelled YAP1 (60 to 99 residues)(unknown origin) protein-protein interaction assessed as protein-compound adduct formation at 100 uM incubated for 24 hrs at 4 degree C followed by mass spectrometry analysis; how it was run: as §5
[9] = target: T1, YAP1-TEAD4; assay: as §1, with “GST-tagged TEAD4” for “TEAD2”, “434” for “447”, “48” for “24”, “TEAD4” for “compound”
How it was run: (§6)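 Time-course FP: 64 nM TEAD4 was preincubated with varying compound concentrations for 0.5, 6, 24 or 48 h at 4 °C in PBS with 0.01% Triton X-100. 16 nM FAM-YAP1 60–99 peptide was then added and polarization read at 485/535 nm, n = 2. Inhibition was taken relative to no-compound and no-protein controls.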

[10] = target: T1, YAP1-TEAD4; assay: as §3, with “measuring inhibition constant” for “second order rate constant, kinact/ki ratio”; how it was run: as §4
[11] = species: Homo sapiens; assay: as §1, with “GST-tagged TEAD4 C367S mutant” for “TEAD2 (217 to 447 residues)”, “TEAD4 C367S mutant” for “compound”; how it was run: as §2
[12] = target: T1, YAP1-TEAD4; assay: as §1, with “GST-tagged TEAD4” for “TEAD2”, “434” for “447”, “6” for “24”, “TEAD4” for “compound”; how it was run: as §6
[13] = target: T2, YAP1-TEAD4 (Homo sapiens); assay: (§7) Covalent inhibition of GST-tagged TEAD4 (217 to 434 residues) (unknown origin) expressed in Escherichia coli BL21 (DE3) cells/FAM-labelled YAP1 (60 to 99 residues)(unknown origin) protein-protein interaction assessed as additional protein-compound adduct formation at 100 uM incubated for 24 hrs at 4 degree C followed by mass spectrometry analysis; how it was run: as §5
[14] = target: T2, YAP1-TEAD4 (Homo sapiens); assay: as §7, with “as” for “as additional”; how it was run: as §5
[15] = target: T4, TEAD2-YAP1 (Homo sapiens) (UniProt P46937+Q15562); assay: as §1, with “interaction assessed as maximum inhibition at 50 uM” for “interaction”; how it was run: as §2
T4 sequence (P46937 whole entry, looked up): as the sequence (P46937 whole entry, the tested form may be a part) above
T4 sequence (Q15562 whole entry, looked up): as the sequence (Q15562 whole entry, the tested form may be a part) above

[16] = target: T2, YAP1-TEAD4 (Homo sapiens); assay: as §7, with “as” for “as additional”, “formation by measuring reaction half life” for “formation”, “0.5 to 6” for “24”; conditions: time 0.5-6 hrs; how it was run: as §4
[17] = target: T2, YAP1-TEAD4 (Homo sapiens); assay: as §7, with “second” for “additional”; how it was run: as §5
[18] = tested on: S2; assay: Inhibition of uPAR (unknown origin) expressed in S2 cells/FAM-labelled alpha-helical peptide AE-147 (unknown origin) protein-protein interaction preincubated for 24 hrs at 4 degree C with uPAR followed by fluorescent labelled AE-147 addition by fluorescence polarization assay; conditions: Homo sapiens
How it was run: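 Counter-screen FP: 250 nM uPAR lacking the GPI anchor (from S2 cells) was preincubated with compound for 24 h at 4 °C in PBS with 0.01% Triton X-100. AE-147-FAM peptide was then added at 100 nM final and polarization read at ex 485/em 535 nm.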

[19] = target: T2, YAP1-TEAD4 (Homo sapiens); assay: as §1, with “GST-tagged TEAD4” for “TEAD2”, “434” for “447”, “interaction assessed maximum inhibition” for “interaction”, “6” for “24”, “TEAD4” for “compound”; how it was run: as §6
[20] = target: T3, Transcriptional coactivator YAP1/Transcriptional enhancer factor TEF-1 (Homo sapiens); assay: as §1, with “TEAD1 (209” for “TEAD2 (217”, “426” for “447”; how it was run: as §2
[21] = target: T2, YAP1-TEAD4 (Homo sapiens); assay: as §1, with “GST-tagged TEAD4” for “TEAD2”, “434” for “447”, “interaction assessed maximum inhibition” for “interaction”, “48” for “24”, “TEAD4” for “compound”; how it was run: as §6
[22] = target: T2, YAP1-TEAD4 (Homo sapiens); assay: as §1, with “GST-tagged TEAD4” for “TEAD2”, “434” for “447”, “interaction assessed maximum inhibition” for “interaction”, “0.5” for “24”, “TEAD4” for “compound”; how it was run: as §6
[23] = target: T4, TEAD2-YAP1 (Homo sapiens); assay: as §1; how it was run: as §2
[24] = target: T1, YAP1-TEAD4; assay: as §1, with “GST-tagged TEAD4” for “TEAD2”, “434” for “447”, “0.5” for “24”, “TEAD4” for “compound”; how it was run: as §6
[25] = target: T4, TEAD2-YAP1 (Homo sapiens); assay: as §7, with “TEAD2” for “GST-tagged TEAD4”, “447” for “434”, “as” for “as additional”; how it was run: as §5

## O=C(CCl)NCCSc1ccc(Cl)cc1
[1]
  IC50: 86.7 µM
[2]
  IC50: 1.4 µM
[3]
  Ratio: 1.6 M⁻¹ s⁻¹
[4]
  Imax: 35%
[5]
  inhibition: Active
[6]
  IC50: 182 µM
[7]
  inhibition: inactive
[8]
  inhibition: inactive

## CCS(=O)(=O)Oc1ccc(CN(Cc2ccc(F)cc2)C(=O)CCl)cc1
[1]
  IC50: 22 µM
[9]
  IC50: 5.3 µM
[10]
  Ki: 45.8 µM
[11]
  inhibition: inactive
[12]
  IC50: 54.5 µM
[2]
  IC50: 4.2 µM
[13]
  percent protein-compound adduct formation: 20%
[14]
  percent protein-compound adduct formation: 46%
[15]
  Imax: 22%
[3]
  Ratio: 1.3 M⁻¹ s⁻¹
[4]
  Imax: 37%
[5]
  inhibition: Active
[16]
  T1/2: 3.3 h
[17]
  percent second protein-compound adduct: 11%
[18]
  inhibition: inactive
[19]
  Imax: 38%
[20]
  inhibition: inactive
[7]
  inhibition: inactive
[21]
  Imax: 38%
[8]
  inhibition: inactive

## O=C(NCCc1ccccc1)C(c1cccs1)N(C(=O)CCl)c1cccc(Cl)c1 (centres undefined)
[22]
  Imax: 37%
[23]
  inhibition: inactive
[9]
  IC50: 0.9 µM
[10]
  Ki: 17.3 µM
[11]
  inhibition: inactive
[12]
  IC50: 4.6 µM
[2]
  IC50: 1.4 µM
[13]
  percent protein-compound adduct formation: 17%
[14]
  percent protein-compound adduct formation: 55%
[3]
  Ratio: 5.1 M⁻¹ s⁻¹
[4]
  Imax: 31%
[5]
  inhibition: Active
[24]
  IC50: 9.7 µM
[16]
  T1/2: 2.2 h
[17]
  percent second protein-compound adduct: 18%
[18]
  inhibition: inactive
[19]
  Imax: 37%
[20]
  inhibition: inactive
[7]
  inhibition: inactive
[21]
  Imax: 37%
[8]
  inhibition: inactive

## Cc1ccc(C2=NN(C(=O)CCl)C(c3ccco3)C2)cc1 (centres undefined)
[22]
  Imax: 35%
[25]
  inhibition: Active
[1]
  IC50: 2.3 µM
[9]
  IC50: 1.4 µM
[11]
  inhibition: inactive
[12]
  IC50: 5.9 µM
[2]
  IC50: 2.2 µM
[14]
  percent protein-compound adduct formation: 85%
[15]
  Imax: 29%
[3]
  Ratio: 13.5 M⁻¹ s⁻¹
[4]
  Imax: 40%
[5]
  inhibition: Active
[24]
  IC50: 18.1 µM
[17]
  percent second protein-compound adduct: 15%
[18]
  inhibition: inactive
[19]
  Imax: 35%
[20]
  inhibition: inactive
[7]
  inhibition: inactive
[21]
  Imax: 35%
[8]
  inhibition: inactive
